Data set [1] deals with Nucleic Acid. The data set is described as follows: B app constant towards DNA. The format is nucleic-acid assay. The following applies: Bos taurus. Summed up:
(§1)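 Association constants for DNA binding were derived from absorption changes of calf thymus DNA at 6 × 10^-7 M, expressed as mononucleotide concentration. The buffer was 50 mM Tris-HCl, pH 7.4, with 0.1 M NaCl.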

Data set [2] has as its system Nucleic Acid. Briefly: Apparent association constant towards DNA at concentration of 10e-7/M. The format is nucleic-acid assay. The following applies: Bos taurus. Summed up:
as §1

Data set [3] concerns Mus musculus. The data set is described as follows: In vivo evaluation for the antitumor activity on L1210 leukemia cells at the dose 2.5 mg/kg administered intraperitoneally 1 day after 10 e5 L1210 leukemia cells and increase in life span. The following applies: L1210, ip, 24 h, route intraperitoneal. The format is functional.
Data set [4] deals with Mus musculus. Briefly: In Vivo evaluation for the antitumor activity on grafted tumor friend cells at the dose 2.5 mg/kg and Increase in the life span. The format is functional. The procedure, abridged:
(§2)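 Friend tumor cells, 10^6, injected iv into syngeneic mice. Mice randomized in groups of 16. Drug dissolved in acidified saline (equimolar acetic acid) and given as a single iv dose 3 days after inoculation. Median survival time recorded. %ILS = (treated median survival − control median survival)/control median survival × 100.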

The subject of data set [5] is Mus musculus. Briefly: In Vivo antitumor activity on grafted tumor friend cells at the dose 2.5 mg/kg and decrease in intravenous 10 e 6 cells and median survival time. The format is functional. Summed up:
as §2

The subject of data set [6] is Mus musculus. Briefly: In vivo antitumor activity on L1210 leukemia cells at the dose 2.5 mg/kg administered intraperitoneally 1 day after 10 e5 L1210 leukemia cells and range of deaths. Format: functional. The settings on record: route intraperitoneal.
In data set [7] the test system is Mus musculus. The data set is described as follows: In vivo evaluation for the antitumor activity on L1210 leukemia cells at the dose 2.5 mg/kg administered intraperitoneally 1 day after 10 e5 L1210 leukemia cells and Mean survival time. Format: functional. The following applies: route intraperitoneal.
In data set [8] the test system is Mus musculus. Briefly: In vivo acute toxicity (nonlethal dose) against mice by intravenous administration. Format: organism-based. Summed up: (§3)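 Mice (ICFW, C3H or B6D2 F1; 6-8 weeks; 22-24 g) in five groups of six. Drug dissolved in acidified saline (equimolar acetic acid) and given as a single ip or iv dose of 2, 5, 10, 25 or 50 mg/kg. Mortality observed over 30 days to set the lethal dose (LD100) and the highest nonlethal dose (LD0).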

The test system of data set [9] is Mus musculus. Briefly: In vivo acute toxicity (lethal dose) against mice by intravenous administration. The format is organism-based. Summed up:
as §3

The subject of data set [10] is Mus musculus. The data set is described as follows: In vivo acute toxicity (nonlethal dose) against mice by intraperitoneal administration. The following applies: ip. The format is organism-based. Summed up:
as §3

The subject of data set [11] is Mus musculus. Briefly: In vivo acute toxicity (lethal dose) against mice by intraperitoneal administration. Format: organism-based. The settings on record: ip. Summed up: as §3
The test system of data set [12] is Friend leukemia cells (Mus musculus). The data set is described as follows: In vitro concentration required for growth inhibition of murine Friend leukemia cell. The settings on record: read-out: ID50 (the source's name).

By ILS is commonly meant how much longer treated animals lived than controls. A low value points to a small benefit in survival.

Consider `CCN(CC)CCCNc1nccc2c(C)c3[nH]c4ccc(O)cc4c3c(C)c12`, for which, in the data set with Nucleic Acid [1], the Bapp amounted to 0.16. For the same molecule, the K app in the data set on Nucleic Acid [2] was found to be 2e+07 M⁻¹. Also, the ILS at 2.5 mg/kg with Mus musculus [3] came to 57.1%; with Mus musculus [4] it was 34.1%. The MST in the data set on Mus musculus [5] came out at 11.4 days; in the data set on Mus musculus [7], 16.4 days. The same molecule returned a Range of deaths with Mus musculus [6] of 19 days. The LD0 worked out at 2 mg/kg in the data set on Mus musculus [8] and 2.5 mg/kg in the data set with Mus musculus [10]. Further, the LD100 in the data set on Mus musculus [9] and in the data set with Mus musculus [11] was 7 mg/kg throughout. The IC50 in data set [12] is 30 nM.

The record behind these values is ChEMBL document CHEMBL1121556, “Structure-activity relationships in a series of newly synthesized 1-amino-substituted ellipticine derivatives” (J Med Chem, 1980).
